Source: ChEMBL document CHEMBL3763017, “Synthesis and evaluation of dual antiplatelet activity of bispidine derivatives of N-substituted pyroglutamic acids” (Eur J Med Chem, 2016)
Each block holds one molecule with its values, some of them ahead of it. Activity calls are given as the source filed them. The rule behind the calls is not given here.

Assays:
Mus musculus [1] = assay: Antithrombotic activity in Swiss albino mouse assessed as protection against collagen-epinephrine induced pulmonary thromboembolism at 30 umol/kg, po after 1 hr; format: functional
Summary of the method: (§1)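 Male Swiss albino mice (18–22 g) dosed orally in 0.5% carboxymethyl cellulose 1, 2, 4, 6, 12 or 24 h before challenge. Collagen (150 μg/ml) plus adrenaline (50 μg/ml) injected into the tail vein. Dead or hind-limb-paralysed mice counted over 15 min and expressed as % protection. Ten mice per drug group, five for vehicle.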

[2] = Antiplatelet activity in human platelet rich plasma assessed as inhibition of collagen-induced platelet aggregation at 30 uM preincubated for 5 mins followed by collagen stimulation by turbidimetry; format: functional
Summary of the method: (§2)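 Human PRP (1×10^8 platelets/ml) from healthy-donor blood spun at 1000 rpm for 10 min. Pre-treated 5 min with compound or 0.4% DMSO vehicle, then agonist added at 37 °C. Light-transmission aggregometry run at least 5–10 min; % aggregation calculated. Single-point screens at 30 μM, n = 3; mean ± SEM.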

Mus musculus [3] = assay: Toxicity in Swiss albino mouse assessed as bleeding time at 170 umol/kg, po administered as single dose measured up to 24 hrs (reference value: 3.5 +/- 0.3 mins); format: organism-based; details: in vivo
Mus musculus [4] = assay: Antithrombotic activity in ferric chloride-induced Swiss albino mouse arterial thrombosis model assessed as time to occlusion at 170 umol/kg, po; format: functional, organism-based
Mus musculus [5] = assay: Antithrombotic activity in Swiss albino mouse assessed as protection against collagen-epinephrine induced pulmonary thromboembolism at 170 umol/kg, po measured upto 5 hrs; format: functional; summary of the method: as §1
[6] = Antiplatelet activity in human platelet rich plasma assessed as inhibition of U46619-induced platelet aggregation at 30 uM preincubated for 5 mins followed by U46619 stimulation by turbidimetry; format: functional; summary of the method: as §2
Platelet [7] = assay: Antiplatelet activity in human platelet rich plasma assessed as inhibition of ristocetin-induced platelet aggregation up to 300 uM preincubated for 5 mins followed by ristocetin stimulation by turbidimetry; format: functional
Platelet [8] = assay: Inhibition of human platelet adhesion over collagen at 30 uM for 15 mins in presence of Mg2+ by microplate reader analysis; format: functional; details: 0.25 h
Summary of the method: (§3)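 Wells coated overnight with fibrillar type I collagen and blocked with BSA. Washed platelets (1×10^8/ml) preincubated 15 min at 37 °C with compound or DMSO, then allowed to adhere 1 h at room temperature in Tyrode-HEPES with 1 mM Mg2+ or with Mg2+ replaced by 50 μM EDTA. Adherent cells quantified with p-nitrophenyl phosphate in citrate pH 5.4 (60 min, 25 °C), NaOH stop, A405.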

Mus musculus [9] = assay: Antithrombotic activity in ferric chloride-induced Swiss albino mouse arterial thrombosis model assessed as prolonged time to occlusion at 30 umol/kg, po measured after 4 hrs (reference value: 9.5 +/- 0.4 mins); format: functional
Platelet [10] = assay: Inhibition of human platelet adhesion over collagen at 300 uM for 15 mins in absence of Mg2+ by microplate reader analysis; format: functional, cell-based; summary of the method: as §3
Platelet [11] = assay: Inhibition of human platelet adhesion over collagen at 30 uM for 15 mins in absence of Mg2+ by microplate reader analysis; format: functional; details: 0.25 h; summary of the method: as §3
Aorta [12] = assay: Inhibition of U46619-induced vasocontraction in Sprague-Dawley rat thoracic aoritc rings at 3 and 5 uM; format: functional
Platelet [13] = assay: Antiplatelet activity in human platelet rich plasma assessed as inhibition of ADP-induced platelet aggregation up to 300 uM preincubated for 5 mins followed by ADP stimulation by turbidimetry; format: functional
[14] = Antiplatelet activity in human platelet rich plasma assessed as inhibition of collagen-induced platelet aggregation preincubated for 5 mins followed by collagen stimulation by turbidimetry; format: functional
Mus musculus [15] = assay: Antithrombotic activity in ferric chloride-induced Swiss albino mouse arterial thrombosis model assessed as prolonged time to occlusion at 20 umol/kg, po measured after 4 hrs (reference value: 9.5 +/- 0.4 mins); format: functional
Aorta [16] = assay: Inhibition of KCl-induced vasocontraction in Sprague-Dawley rat thoracic aoritc rings; format: functional
Mus musculus [17] = assay: Antithrombotic activity in Swiss albino mouse assessed as protection against collagen-epinephrine induced pulmonary thromboembolism at 30 umol/kg, po after 4 hrs; format: functional; summary of the method: as §1
Platelet [18] = assay: Inhibition of human platelet adhesion over collagen at 300 uM for 15 mins in presence of Mg2+ by microplate reader analysis; format: functional, cell-based; summary of the method: as §3
Mus musculus [19] = assay: Toxicity in Swiss albino mouse assessed as bleeding time at 30 umol/kg, po administered as single dose measured after 4 hrs (reference value: 3.5 +/- 0.3 mins); format: organism-based; details: in vivo
Platelet [20] = assay: Inhibition of human platelet adhesion over collagen for 15 mins in absence of Mg2+ by microplate reader analysis; format: functional, cell-based; summary of the method: as §3
Plasma [21] = assay: Anticoagulant activity in human plasma assessed as activated partial thromboplastin time at 30 to 300 uM; format: functional, cell-free
Summary of the method: (§4)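 Human plasma from healthy donors, blood collected in CPD 1:7 and spun twice to give platelet-poor plasma. TT, PT and aPTT determined with commercial kits on a coagulometer. Hirudin 1 μg/ml served as reference anticoagulant; 0.4% DMSO vehicle.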

[22] = Antiplatelet activity in human platelet rich plasma assessed as inhibition of U46619-induced platelet aggregation preincubated for 5 mins followed by U46619 stimulation by turbidimetry; format: functional
Platelet [23] = assay: Antiplatelet activity in human platelet rich plasma assessed as inhibition of CRP-XL-induced platelet aggregation up to 300 uM preincubated for 5 mins followed by CRP-XL stimulation by turbidimetry; format: functional
Plasma [24] = assay: Anticoagulant activity in human plasma assessed as thrombin time at 30 to 300 uM; format: functional, cell-free; summary of the method: as §4
Plasma [25] = assay: Anticoagulant activity in human plasma assessed as prothrombin time at 30 to 300 uM; format: functional, cell-free; summary of the method: as §4
Platelet [26] = assay: Inhibition of human platelet adhesion over collagen for 15 mins in presence of Mg2+ by microplate reader analysis; format: functional, cell-based; summary of the method: as §3
Platelet [27] = assay: Antiplatelet activity in human platelet rich plasma assessed as inhibition of TRAP-induced platelet aggregation up to 300 uM preincubated for 5 mins followed by TRAP stimulation by turbidimetry; format: functional
Platelet [28] = assay: Inhibition of U46619-induced protein tyrosine phosphorylation in human platelets preincubated at 3 to 100 uM for 5 mins followed by U46619 stimulation for 10 mins by Western blot analysis; format: functional, cell-based
Summary of the method: (§5)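 Washed human platelets in Tyrode-HEPES pH 7.4 preincubated 5 min at 37 °C with 0.4% DMSO or compound (3–100 μM). Stimulated 10 min with collagen (1 μg/ml) or U46619 (0.25 μg/ml). Stopped with boiling Laemmli buffer; SDS-PAGE and anti-phosphotyrosine (4G10) immunoblot. Three separate experiments.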

Mus musculus [29] = assay: Toxicity in Swiss albino mouse assessed as bleeding time at 30 umol/kg, po administered as single dose measured after 1 hr (reference value: 3.5 +/- 0.3 mins); format: organism-based; details: in vivo
Platelet [30] = assay: Antiplatelet activity in human platelet rich plasma assessed as inhibition of arachidonic acid-induced platelet aggregation up to 300 uM preincubated for 5 mins followed by arachidonic acid stimulation by turbidimetry; format: functional
Aorta [31] = assay: Inhibition of U46619-induced vasocontraction in Sprague-Dawley rat thoracic aoritc rings at 15 uM (reference value: 89.8 +/- 8.5%); format: functional; design: scale not given: the % may be the effect or the level left
[32] = Antiplatelet activity in human platelet rich plasma assessed as inhibition of arachidonic acid-induced platelet aggregation at 300 to 500 uM preincubated for 5 mins followed by arachidonic acid stimulation by turbidimetry; format: functional
Aorta [33] = assay: Inhibition of U46619-induced vasocontraction in Sprague-Dawley rat thoracic aoritc rings at 30 uM (reference value: 89.8 +/- 8.5%); format: functional; design: scale not given: the % may be the effect or the level left
Platelet [34] = assay: Inhibition of collagen-induced protein tyrosine phosphorylation in human platelets preincubated at 3 to 100 uM for 5 mins followed by collagen stimulation for 10 mins by Western blot analysis; format: functional, cell-based; summary of the method: as §5

SMILES: CC(C)(C)OC(=O)N1CC2CC(C1)CN(C(=O)[C@@H]1CCC(=O)N1Cc1ccccc1)C2
Activity (Mus musculus [1]): 40%
inhibition at 30 µM [2]: 6%

SMILES: CC(C)(C)OC(=O)N1CC2CC(C1)CN(C(=O)[C@@H]1CCC(=O)N1Cc1c(Cl)cccc1Cl)C2
Activity (Mus musculus [1]): 30%
inhibition at 30 µM [2]: 3%

SMILES: Cc1ccc(CN2C(=O)CC[C@H]2C(=O)N2CC3CC(C2)CN(S(=O)(=O)c2ccc(C)cc2)C3)cc1
Activity (Mus musculus [1]): 40%
inhibition at 30 µM [2]: 37.5%

SMILES: CC(=O)Oc1ccccc1C(=O)O [ASPIRIN]
Time (Mus musculus [3]): 6.6 min
Activity (Mus musculus [4]): inactive
Activity (Mus musculus [5]): 40%

SMILES: Cc1ccc(S(=O)(=O)N2CC3CC(CN(C(=O)[C@@H]4CCC(=O)N4Cc4ccccc4Br)C3)C2)cc1
Activity (Mus musculus [1]): 55%
inhibition at 30 µM [2]: 16.8%

SMILES: COc1ccc(CN2C(=O)CC[C@H]2C(=O)N2CC3CC(CN(C(=O)OC(C)(C)C)C3)C2)cc1
Activity (Mus musculus [1]): 45%
inhibition at 30 µM [2]: 10%

SMILES: O=C([C@@H]1CCC(=O)N1S(=O)(=O)c1ccccc1)N1CC2CC(CN(Cc3ccccc3)C2)C1
Activity (Mus musculus [1]): 30%
inhibition at 30 µM [2]: 29%

SMILES: Cc1ccc(CN2C(=O)CC[C@H]2C(=O)N2CC3CC(CN(C(=O)c4ccccc4)C3)C2)cc1
Activity (Mus musculus [1]): 40%
inhibition at 30 µM [2]: 20.5%

SMILES: CC(C)(C)OC(=O)N1CC2CC(C1)CN(C(=O)[C@@H]1CCC(=O)N1Cc1ccc(C#N)cc1)C2
Activity (Mus musculus [1]): 55%
inhibition at 30 µM [2]: 11%

SMILES: Cc1ccc(CN2C(=O)CC[C@H]2C(=O)N2CC3CC(CN(Cc4ccccc4Br)C3)C2)cc1
Activity (Mus musculus [1]): 30%
inhibition at 30 µM [2]: 67%
inhibition at 30 µM [6]: 70%

SMILES: CC(C)(C)OC(=O)N1CC2CC(C1)CN(C(=O)[C@@H]1CCC(=O)N1Cc1ccc(Cl)cc1)C2
Activity (Mus musculus [1]): 30%
inhibition at 30 µM [2]: 6%

SMILES: O=C([C@@H]1CCC(=O)N1Cc1ccccc1)N1CC2CC(CN(Cc3ccccc3)C2)C1
Activity (Mus musculus [1]): 30%
inhibition at 30 µM [2]: 44%

IC50 [14]: 1.7 µM
IC50 [22]: 7.7 µM
SMILES: O=C([C@@H]1CCC(=O)N1Cc1ccccc1Br)N1CC2CC(CN(Cc3ccccc3)C2)C1
inhibition (Platelet [7]): inactive
inhibition at 30 µM (Platelet [8]): 27%
Time (Mus musculus [9]): 20 min
inhibition (Platelet [10]): Active
inhibition at 30 µM (Platelet [11]): 27%
inhibition (Aorta [12]): inactive
Activity (Mus musculus [1]): 40%
inhibition (Platelet [13]): inactive
Time (Mus musculus [15]): 13.3 min
inhibition (Aorta [16]): inactive
Activity (Mus musculus [17]): 60%
inhibition (Platelet [18]): Active
Time (Mus musculus [19]): 4.3 min
inhibition at 30 µM [2]: 86%
inhibition (Platelet [20]): Dose-dependent effect
Activity (Plasma [21]): inactive
inhibition (Platelet [23]): inactive
Activity (Plasma [24]): inactive
Activity (Plasma [25]): inactive
inhibition (Platelet [26]): Dose-dependent effect
inhibition (Platelet [27]): inactive
inhibition (Platelet [28]): Active
inhibition at 30 µM [6]: 79%
Time (Mus musculus [29]): 3.4 min
inhibition (Platelet [30]): inactive
Activity (Aorta [31]): 21.8%
inhibition (INH) [32]: 50%
Activity (Aorta [33]): 14.2%
inhibition (Platelet [34]): Active
